Activity calls are given as the source filed them. The rule behind the calls is not given here.
Tests used:
[1] = system: RAW264.7; test: Antiinflammatory activity in mouse RAW264.7 cells assessed as inhibition of LPS-induced nitric oxide production after 24 hrs by Griess assay; assay type: functional, cell-based; conditions: RAW264.7, 24 h
How it was run: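 Nitrite in medium read by Griess reagent (1% sulfanilamide, 0.1% naphthylethylenediamine in 5% phosphoric acid) mixed 1:1 with medium for 5 min. Absorbance at 550 nm, quantified against a sodium nitrite standard in culture medium.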

[2] = system: RAW264.7; test: Cytotoxicity against mouse RAW264.7 cells assessed as cell viability after 24 hrs by MTS assay; assay type: cell-based; conditions: RAW264.7, 24 h
How it was run: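 Cells seeded 5 × 10^4/well and exposed 24 h. MTS added, 1 h at 37 °C, absorbance read at 490 nm. Percent of control = Ab treated/Ab control × 100 (n = 3). IC50 is the concentration cutting absorbance by 50%, taken from the linear portion of the curve.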

[3] = molecular target: Transcription factor p65 (Mus musculus) (UniProt Q04207); test: Inhibition of NFkappaB p65 nuclear translocation in mouse RAW264.7 cells after 24 hrs by DAPI staining-based laser confocal immunofluorescent microscopic analysis; assay type: cell-based
How it was run: (§1)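 Cells grown on glass coverslips 24 h, then given LPS 0.1 µg/mL and/or compound 0.5 µM. Fixed in 4% paraformaldehyde, permeabilized with 0.2% Triton X-100. Anti-p65 antibody applied 24 h, then Alexa 568 secondary 1 h. Nuclei stained with DAPI. Imaged by confocal microscopy.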

[4] = Induction of nitric oxide scavenging activity assessed as nitrite level at 10 uM at room temperature after 60 mins by Griess assay in presence of light and SNP; assay type: physicochemical; conditions: 1 h
How it was run: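 Sodium nitroprusside 2.5 mM in PBS incubated alone or with compound (10 µM) in light at room temperature for 60 min. Nitrite then measured by Griess reaction. 1400 W (10 µM) as comparator.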

[5] = system: RAW264.7; test: Antiinflammatory activity in mouse RAW264.7 cells assessed as inhibition of LPS-induced COX-2 expression at 0.5 to 2 uM incubated for 2 hrs prior to LPS challenge measured after 24 hrs by Western blot analysis; assay type: functional, cell-based
How it was run: (§2)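 Cells at 5 × 10^5/well, pretreated 2 h, then LPS 0.1 µg/mL for 24 h. Lysed in RIPA and protein assayed by Bradford. 20–50 µg separated on 8–15% SDS-PAGE and blotted to PVDF. Probed for murine iNOS or COX-2, HRP secondary, ECL detection, densitometry. Means + S.D. of 3 experiments in triplicate.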

[6] = system: RAW264.7; test: Antiinflammatory activity in mouse RAW264.7 cells assessed as inhibition of LPS-induced iNOS expression at 0.5 to 2 uM incubated for 2 hrs prior to LPS challenge measured after 24 hrs by Western blot analysis; assay type: functional, cell-based; how it was run: as §2
[7] = system: RAW264.7; test: Antiinflammatory activity in mouse RAW264.7 cells assessed as downregulation of LPS-induced iNOS mRNA expression at 2 uM incubated for 2 hrs prior to LPS challenge measured after 9 hrs by RT-PCR analysis; assay type: functional, cell-based
How it was run: (§3)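 Cells at 5 × 10^5/well, pretreated 2 h, then LPS 0.1 µg/mL for 9 h. Total RNA isolated with Trizol. 1 µg RNA reverse-transcribed with oligo dT primers. Amplicons run on 3% agarose gel, band intensity normalized to GAPDH. Means + S.D. of 3 experiments in triplicate.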

[8] = system: RAW264.7; test: Antiinflammatory activity in mouse RAW264.7 cells assessed as inhibition of LPS-induced MMP-9 expression incubated for 2 hrs prior to LPS challenge measured after 24 hrs by gelatin zymographic analysis; assay type: functional, cell-based
How it was run: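 Cells plated 16–18 h, then treated with LPS 0.1 µg/ml plus compound (0.5, 1.0, 2.0 µM). Medium collected at 24 h and concentrated. Run on 7.5% acrylamide gel containing 2 mg/ml gelatin. Gel renatured in Triton X-100, then buffer overnight at 37 °C, developed 16–18 h in Tris pH 7.5/NaCl/CaCl2. Coomassie stain. MMP-9 band scanned, expressed as % of control.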

[9] = molecular target: T1, MAP kinase p38 (Mus musculus) (UniProt P47811+O08911+Q9WUI1+Q9Z1B7); test: Inhibition of p38 MAPK phosphorylation in LPS-induced mouse RAW264.7 cells incubated for 2 hrs prior to LPS challenge measured after 24 hrs by Western blot analysis; assay type: cell-based
How it was run: (§4)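 Cells at 5 × 10^5/well, pretreated 2 h, then LPS 0.1 µg/mL for 24 h. 15 µg lysate protein run on 8% SDS-PAGE. p38 and p-p38 detected by Western blot with densitometry. Relative density = p-p38/β-actin. Means + S.D. of 3 experiments in triplicate.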

[10] = system: RAW264.7; test: Antiinflammatory activity in mouse RAW264.7 cells assessed as downregulation of LPS-induced iNOS mRNA expression incubated for 2 hrs prior to LPS challenge measured after 9 hrs by RT-PCR analysis; assay type: functional, cell-based; how it was run: as §3
[11] = molecular target: T1, MAP kinase p38 (Mus musculus); test: Inhibition of p38 MAPK phosphorylation in mouse RAW264.7 cells at 0.5 to 2 uM by Western blot analysis; assay type: cell-based; how it was run: as §4
[12] = system: RAW264.7; test: Antiinflammatory activity in mouse RAW264.7 cells assessed as inhibition of LPS-induced COX-2 expression incubated for 2 hrs prior to LPS challenge measured after 24 hrs by Western blot analysis; assay type: functional, cell-based; how it was run: as §2
[13] = system: RAW264.7; test: Antiinflammatory activity in mouse RAW264.7 cells assessed as downregulation of LPS-induced TNFalpha expression incubated for 2 hrs prior to LPS challenge measured after 24 hrs by ELISA; assay type: functional, cell-based
How it was run: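 Cells seeded 5 × 10^5/well, pretreated 2 h with compound (0.5, 1.0, 2.0 or 5.0 µM), then LPS 0.1 µg/mL for 24 h. TNF-α measured in culture medium by ELISA kit. Means + S.D. of 3 separate experiments in triplicate.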

[14] = system: RAW264.7; test: Antiinflammatory activity in mouse RAW264.7 cells assessed as inhibition of LPS-induced iNOS expression incubated for 2 hrs prior to LPS challenge measured after 24 hrs by Western blot analysis; assay type: functional, cell-based; how it was run: as §2
[15] = molecular target: Transcription factor p65 (Mus musculus) (UniProt Q04207); test: Inhibition of NFkappaB p65 nuclear translocation in LPS-stimulated mouse RAW264.7 cells after 24 hrs by DAPI staining-based laser confocal immunofluorescent microscopic analysis; assay type: cell-based; how it was run: as §1
[16] = system: RAW264.7; test: Antiinflammatory activity in mouse RAW264.7 cells assessed as inhibition of LPS-induced COX-2 expression at 0.5 uM incubated for 2 hrs prior to LPS challenge measured after 24 hrs by Western blot analysis; assay type: functional, cell-based; how it was run: as §2
[17] = system: RAW264.7; test: Antiinflammatory activity in mouse RAW264.7 cells assessed as inhibition of LPS-induced iNOS expression at 0.5 uM incubated for 2 hrs prior to LPS challenge measured after 24 hrs by Western blot analysis; assay type: functional, cell-based; how it was run: as §2
[18] = system: RAW264.7; test: Antiinflammatory activity in mouse RAW264.7 cells assessed as inhibition of LPS-induced PGE2 production; assay type: functional, cell-based

Transcription factor p65 (Mus musculus), sequence (Q04207 whole entry): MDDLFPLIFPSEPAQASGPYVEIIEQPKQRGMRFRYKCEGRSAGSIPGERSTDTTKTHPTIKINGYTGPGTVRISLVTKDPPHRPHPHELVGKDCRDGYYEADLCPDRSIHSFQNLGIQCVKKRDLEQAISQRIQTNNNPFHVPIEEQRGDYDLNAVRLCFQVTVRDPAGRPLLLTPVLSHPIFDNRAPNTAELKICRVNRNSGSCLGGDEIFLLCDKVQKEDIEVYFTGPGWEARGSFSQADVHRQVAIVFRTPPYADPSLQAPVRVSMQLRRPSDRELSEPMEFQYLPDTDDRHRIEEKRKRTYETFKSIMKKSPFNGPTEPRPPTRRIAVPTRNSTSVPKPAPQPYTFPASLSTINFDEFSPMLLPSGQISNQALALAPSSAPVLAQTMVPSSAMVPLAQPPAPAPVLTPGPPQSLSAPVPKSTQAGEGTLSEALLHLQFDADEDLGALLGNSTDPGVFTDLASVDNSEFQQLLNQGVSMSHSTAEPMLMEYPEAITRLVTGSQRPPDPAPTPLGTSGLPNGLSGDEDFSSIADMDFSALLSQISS

COc1ccc(NC2=CC(=O)/C(=N\O)c3ccccc32)cc1
IC50 [1]: 0.87 µM
IC50 [2]: 4.69 µM

COc1ccc(NC2=CC(=O)C(=O)c3ccccc32)cc1
IC50 [1]: 0.81 µM
IC50 [2]: 1.84 µM

Nc1ncnc2c1ncn2[C@@H]1O[C@H](CO)C[C@H]1O
inhibition [3]: Active

O=C1C=C(Nc2ccccc2)c2ccccc2/C1=N/O
IC50 [1]: 0.63 µM
IC50 [2]: 1.67 µM

CC(=N)NCc1cccc(CN)c1 [1400W]
Activity [4]: Not Active
inhibition [5]: Active
inhibition [6]: Active
Activity [7]: Active
IC50 [1]: 0.2 µM
IC50 [2]: 47.5 µM

COc1ccc(OC2=CC(=O)C(=O)c3ccccc32)cc1
inhibition [8]: Dose-dependent effect
inhibition [9]: Dose-dependent effect
Activity [10]: Dose-dependent effect
inhibition [11]: inactive
Activity [4]: Not Active
inhibition [12]: Dose-dependent effect
Activity [13]: Dose-dependent effect
IC50 [1]: 0.74 µM
IC50 [2]: 31.7 µM
inhibition [14]: Dose-dependent effect
inhibition [15]: Active

O=C1C=C(Oc2ccccc2)c2ccccc2C1=O
Activity [4]: Not Active
inhibition [16]: Active
inhibition [17]: Active
IC50 [1]: 0.85 µM
IC50 [2]: 28.5 µM

COc1ccc(-c2nc3c4ccoc4c4ccccc4c3[nH]2)cc1
IC50 [18]: 0.047 µM

COc1ccc(OC2=CC(=O)/C(=N\O)c3ccccc32)cc1
Activity [4]: Not Active
inhibition [16]: Active
inhibition [17]: Active
IC50 [1]: 1.29 µM
IC50 [2]: 20.6 µM

CC1(C)CCC2=C(O1)c1ccccc1C(=O)C2=O [LAPACHONE]
inhibition [8]: Dose-dependent effect
inhibition [9]: Dose-dependent effect
Activity [10]: Dose-dependent effect
Activity [4]: Not Active
inhibition [12]: Dose-dependent effect
Activity [13]: Dose-dependent effect
IC50 [1]: 0.47 µM
IC50 [2]: 4.06 µM
inhibition [14]: Dose-dependent effect

Reference: ChEMBL document CHEMBL2390938, “Synthesis and anti-inflammatory evaluations of β-lapachone derivatives” (Bioorg Med Chem, 2013)
